Data set [1] can be described thus: Clearance in Sprague-Dawley rat at 1 mg/kg, iv administered using PEG400/water as vehicle. Type of data set: ADME, organism-based. Set-up: dose 1 mg/kg, route intravenous. The note with it: in vivo. Put shortly: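 SD rats fasted overnight, given 1 mg/kg iv in PEG400/water (3:1, v/v); three per arm. Blood into K3 EDTA at 5, 15, 30 min, 1, 2, 4, 6, 24 h, spun at 4 °C; plasma extracted with six volumes acetonitrile plus internal standard and quantified by LC-MS/MS (C8 column, formic acid/ACN gradient).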

The subject of a further data set is HCT-116. The data set can be described thus: Antiproliferative activity against human HCT116 cells after 72 hrs by BrdU-based ELISA. Type of data set: functional, cell-based. The note with it: HCT-116, 72 h. Put shortly:
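HCT-116 cells in McCoy's 5A with 10% FBS and pen/strep, seeded 800 cells/well, left overnight at 37 °C, 5% CO2. Nine-point 3-fold serial dilutions in DMSO added for 72 h; BrdU colorimetric ELISA read at 450 and 690 nm. IC50 is the concentration halving proliferation; duplicate runs averaged.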
(In general: An ELISA detects its analyte on a solid surface through an enzyme-linked reagent.)

Data set [2] has as its target T1, Aurora kinase B (Homo sapiens, UniProt Q96GD4). The data set can be described thus: Binding affinity to Aurora kinase B catalytic domain by competition binding assay.
A further data set deals with T2, Aurora kinase A (Homo sapiens, UniProt O14965).
T2 sequence (O14965 whole entry): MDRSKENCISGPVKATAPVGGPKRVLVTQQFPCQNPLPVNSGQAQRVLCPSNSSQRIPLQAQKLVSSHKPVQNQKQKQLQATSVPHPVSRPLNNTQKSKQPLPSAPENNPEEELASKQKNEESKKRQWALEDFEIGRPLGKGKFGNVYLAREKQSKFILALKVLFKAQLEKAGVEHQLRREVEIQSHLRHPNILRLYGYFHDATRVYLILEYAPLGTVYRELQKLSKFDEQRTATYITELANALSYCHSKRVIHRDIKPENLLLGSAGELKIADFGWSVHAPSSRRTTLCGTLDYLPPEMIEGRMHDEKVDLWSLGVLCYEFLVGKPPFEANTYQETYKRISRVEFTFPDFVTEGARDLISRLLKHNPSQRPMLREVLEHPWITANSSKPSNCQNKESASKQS
The data set can be described thus: Binding affinity to Aurora kinase A catalytic domain by competition binding assay.

In data set [3] the target is T1, Aurora kinase B. The data set can be described thus: Inhibition of Aurora kinase B-mediated histone H3 Ser10 phosphorylation in human HCT116 cells after 2 hrs by sandwich ELISA. The class given is cell-based, HCT-116. Put shortly: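 HCT-116 cells seeded 4 × 10⁴/well, 4-6 h at 37 °C, then arrested overnight (16-18 h) with nocodazole at 66 ng/mL final. Treated 2 h with nine-point 3-fold dilutions in DMSO; lysed with phosphatase inhibitor, phospho-H3 (Ser10) sandwich ELISA read at 450 nm. IC50 = 50% inhibition of phosphorylation; duplicate runs averaged.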

From ChEMBL document CHEMBL2163334, “Discovery of highly potent and selective pan-Aurora kinase inhibitors with enhanced in vivo antitumor therapeutic index” (J Med Chem, 2012) come the findings set out here.

T1 sequence (Q96GD4 whole entry, the tested form may be a part): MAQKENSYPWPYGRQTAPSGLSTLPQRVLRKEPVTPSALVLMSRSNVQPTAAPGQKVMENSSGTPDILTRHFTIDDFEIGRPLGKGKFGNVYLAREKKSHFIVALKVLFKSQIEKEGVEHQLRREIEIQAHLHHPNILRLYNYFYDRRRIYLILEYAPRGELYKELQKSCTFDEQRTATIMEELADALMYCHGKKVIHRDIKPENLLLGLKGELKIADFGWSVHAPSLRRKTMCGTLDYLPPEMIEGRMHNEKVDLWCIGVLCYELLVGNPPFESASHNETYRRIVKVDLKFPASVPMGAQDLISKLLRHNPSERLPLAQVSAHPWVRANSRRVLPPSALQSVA

For orientation: clearance means the volume of plasma or blood freed of the substance per unit of time. Read a high clearance as efficient removal. One may read the IC50 as the point on the concentration scale where inhibition reaches its midpoint. Low readings indicate higher potency, high ones lower potency. What is called Kd is the equilibrium constant for the complex coming apart. A lower Kd goes with tighter binding. Turning to `COCCO[C@@H]1CCN(CC(=O)Nc2ccc(Sc3nc(Nc4cc(C)[nH]n4)c4cccn4n3)cc2)C1`, in data set [1], the clearance stood at 62 mL/min/kg. Moreover, the IC50 in the data set with HCT-116 turned out to be 3.1 nM; against Aurora kinase B [3] it was 6.2 nM. The Kd came out at 3.1 nM at Aurora kinase B [2] and 11.5 nM on Aurora kinase A.

Compound `Cc1cc(Nc2nc(Sc3ccc(NC(=O)CN4CC[C@@H](C(=O)NCC(F)(F)F)C4)cc3)nn3cccc23)n[nH]1` gave a clearance in data set [1] of 35 mL/min/kg. The 50% inhibitory concentration (IC50) in the data set with HCT-116 is 0.9 nM; on Aurora kinase B [3], 7 nM. The values for the Kd at Aurora kinase B [2] and on Aurora kinase A were 2.2 nM and 2.5 nM, respectively.

With `Cc1cc(Nc2nc(Sc3ccc(NC(=O)CN4CC[C@@H](OCCCN5CCOCC5)C4)cc3)nn3cccc23)n[nH]1`, the IC50 in the data set on HCT-116 was 10.8 nM; at Aurora kinase B [3], 27.1 nM. In addition, the Kd was determined as 3.7 nM at Aurora kinase B [2] and 5.1 nM at Aurora kinase A.

As to `Cc1cc(Nc2nc(Sc3ccc(NC(=O)CN4CC[C@@H](OCCN5CCOCC5)C4)cc3)nn3cccc23)n[nH]1`, the IC50 in the data set on HCT-116 turned out to be 17.8 nM; at Aurora kinase B [3], 43.4 nM. In addition, the Kd at Aurora kinase B [2] was 6.6 nM; at Aurora kinase A, 11 nM.

Regarding `Cc1cc(Nc2nc(Sc3ccc(NC(=O)CN4CC[C@@H](C(=O)Nc5ccc(F)cc5)C4)cc3)nn3cccc23)n[nH]1`, the IC50 in the data set with HCT-116 came out at 3.8 nM; at Aurora kinase B [3], 42.2 nM. In addition, the figures for the Kd at Aurora kinase B [2] and on Aurora kinase A were 6.9 nM and 19.5 nM, respectively.
